pKi: −log10 of the molar value.

The target of the first assay is T1, 5-hydroxytryptamine receptor 7 (Homo sapiens, UniProt P34969). Kind of assay: Non-selective inhibitory activity was determined against 5-hydroxytryptamine 7 receptor.
T1 sequence (P34969 whole entry): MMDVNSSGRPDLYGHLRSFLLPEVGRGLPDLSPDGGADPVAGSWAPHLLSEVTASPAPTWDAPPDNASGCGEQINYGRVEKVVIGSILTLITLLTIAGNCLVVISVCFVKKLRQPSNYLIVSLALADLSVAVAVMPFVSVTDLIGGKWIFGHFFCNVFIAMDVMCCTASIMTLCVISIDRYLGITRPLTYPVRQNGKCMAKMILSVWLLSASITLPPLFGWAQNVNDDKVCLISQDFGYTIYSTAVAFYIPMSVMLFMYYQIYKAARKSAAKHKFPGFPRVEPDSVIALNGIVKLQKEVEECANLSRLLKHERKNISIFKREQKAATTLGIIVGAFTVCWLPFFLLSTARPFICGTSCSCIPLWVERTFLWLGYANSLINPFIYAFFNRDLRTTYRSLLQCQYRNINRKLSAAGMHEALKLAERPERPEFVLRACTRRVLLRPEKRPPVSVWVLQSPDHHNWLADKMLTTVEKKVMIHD
For orientation: pKi means the Ki on a negative log10 scale, so that one unit is a factor of ten. Regarding `CC(C)(C)[C@@]1(O)CCN2C[C@@H]3c4ccccc4CCc4cccc(c43)[C@H]2C1`, the pKi was 7.20.

The molecule `CCN(CC)C(=O)[C@@H]1C=C2c3cccc4[nH]c(Br)c(c34)C[C@H]2N(C)C1` showed a pKi of 8.00. The molecule `CCC(CO)NC(=O)[C@@H]1C=C2c3cccc4c3c(cn4C)C[C@H]2N(C)C1` (single isomer, unassigned) [METHYSERGIDE] had a negative logarithm of the Ki (pKi) of 7.90. The same measure, in the same setting: then `CN1CCC(=C2c3ccccc3C=Cc3ccccc32)CC1` [CYPROHEPTADINE], with 7.30; and `CN1C[C@@H](NS(=O)(=O)N(C)C)C[C@@H]2c3cccc4c3c(cn4C)C[C@H]21` [MESULERGINE], with 8.10; and `Cc1nc2sccn2c(=O)c1CCN1CCC(=C(c2ccc(F)cc2)c2ccc(F)cc2)CC1` [RITANSERIN], with 7.80.

The next assay concerns the target T1, 5-hydroxytryptamine receptor 7. Put plainly: Binding affinity towards cloned human 5-hydroxytryptamine 7 receptor was determined in HEK293 cells using [3H]5-CT as radioligand. Format: cell-based.
Molecule `C[C@H]1CCCN(CC[C@@H](C)N(C)S(=O)(=O)c2cccc3ccccc23)C1` gave a negative logarithm of the Ki (pKi) of 6.20.

Regarding `CC1CCN(CC[C@@H]2CCCCN2S(=O)(=O)c2cccc3ccccc23)CC1`, the pKi is 7.80. Still for that read-out and setting: then `COc1cccc(S(=O)(=O)N2CCC[C@H]2CCN2CCC(C)CC2)c1`, with 8.00. On the same count and under the same terms, the figure for `CC1CCN(CC[C@@H]2CCCN2S(=O)(=O)c2ccc(Cl)c(Cl)c2)CC1` is 8.40. The molecule `C[C@H]1CCCN(CC[C@H](C)N(C)S(=O)(=O)c2cccc3ccccc23)C1` showed a pKi of 4.00. Molecule `CC1CCN(CC[C@@H](C)N(C)S(=O)(=O)c2cccc3ccccc23)CC1` showed a negative-log Ki (pKi) of 7.50. `CC1CCN(CC[C@@H]2CCCN2S(=O)(=O)c2cccc(Br)c2)CC1`: the negative-log Ki (pKi) was 8.70. In turn, `C[C@@H]1CCCN(CC[C@H](C)N(C)S(=O)(=O)c2cccc3ccccc23)C1` gave a pKi of 5.80. Same read-out and setting: then `CC1CCN(CC[C@@H]2CCCN2S(=O)(=O)c2cccc3ccccc23)CC1`, with 8.00.

The target is the same in another assay. Kind of assay: Binding affinity towards human recombinant 5-hydroxytryptamine 7 receptor was determined using [3H]5-CT as radioligand.
For the molecule `O=C1Nc2cccc3c2C1(CCCCN1CCN(C2CCCCC2)CC1)CCC3` (stereo not drawn), the pKi is 4.00.

The target of the next assay is T2, 5-hydroxytryptamine receptor 7 (Rattus norvegicus, UniProt P32305). Put plainly: Binding affinity towards 5-hydroxytryptamine receptor 7 on rat hypothalamus membranes using [3H]5-CT as radioligand. Format: tissue-based, Membrane. The essentials: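 Rat hypothalamus homogenized in ice-cold 50 mM Tris-HCl pH 7.4, spun at 48 000g, washed and preincubated at 37 °C for 10 min. Membranes were resuspended in Tris buffer with 4 mM CaCl2, 1 mg/mL ascorbic acid, 0.01 mM pargyline and 3 μM pindolol, then incubated 120 min at 23 °C with 0.5 nM [3H]-5-CT. Nonspecific binding was set by 10 μM 5-HT. GF/C filtration, scintillation counting. Ki from IC50 via Cheng–Prusoff; 2–4 assays in triplicate.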
T2 sequence (P32305 whole entry): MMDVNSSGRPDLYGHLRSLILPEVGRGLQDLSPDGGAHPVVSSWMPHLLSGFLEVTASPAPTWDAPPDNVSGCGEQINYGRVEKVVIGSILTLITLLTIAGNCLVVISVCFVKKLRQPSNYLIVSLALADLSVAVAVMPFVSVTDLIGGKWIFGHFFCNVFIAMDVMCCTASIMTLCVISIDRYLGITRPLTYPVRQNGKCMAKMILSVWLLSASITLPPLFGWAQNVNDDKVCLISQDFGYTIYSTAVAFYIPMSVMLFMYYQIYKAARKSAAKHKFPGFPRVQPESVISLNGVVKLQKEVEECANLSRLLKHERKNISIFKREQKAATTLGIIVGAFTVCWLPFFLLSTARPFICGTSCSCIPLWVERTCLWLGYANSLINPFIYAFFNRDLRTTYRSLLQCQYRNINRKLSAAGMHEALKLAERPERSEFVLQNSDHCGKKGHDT
The molecule `CN1CCN(CCCCN2c3cccc4cccc(c34)S2(=O)=O)CC1` had a pKi of less than 5.00. Molecule `CC1CCN(CCCCCN2c3cccc4cccc(c34)S2(=O)=O)CC1` showed a pKi of less than 5.00. The molecule `CC1CCN(CCCCN2c3cccc4cccc(c34)S2(=O)=O)CC1` had a negative logarithm of the Ki (pKi) of less than 5.00. Same read-out and setting: the figure for `O=C1c2cccc3cccc(c23)N1CCCCN1CC=C(c2ccccc2)CC1` is less than 6.00; for `CC1CCN(CCCCCCN2c3cccc4cccc(c34)S2(=O)=O)CC1` it is less than 5.00. On to `O=C1c2cccc3cccc(c23)N1CCCCCCN1CCN(c2ccccc2)CC1`, for which the pKi is less than 6.00. Same read-out and setting: then `O=S1(=O)c2cccc3cccc(c23)N1CCCCCCN1CCN(c2ccccc2)CC1`, with less than 6.00; and `O=C1c2cccc3cccc(c23)N1CN1CCN(c2ccccc2)CC1`, with less than 5.00; and `O=C1c2cccc3cccc(c23)N1CCCCCN1CCN(C2CCCCC2)CC1`, with less than 5.00.

Regarding `COc1ccccc1N1CCN(CN2C(=O)c3cccc4cccc2c34)CC1`, the pKi is less than 5.00.

In the case of `COc1ccccc1N1CCN(CCCCCCN2C(=O)c3cccc4cccc2c34)CC1`, the pKi was less than 6.00. `O=C1c2cccc3cccc(c23)N1CCCCN1CCN(c2ccccc2)CC1`: the pKi is 6.20. Molecule `O=C1c2cccc3cccc(c23)N1CCCCN1CCN(C2CCCCC2)CC1` gave a pKi of less than 5.00. On the same count and under the same terms, then `O=C1c2cccc3cccc(c23)N1CCCCN1CCCCC1`, with less than 5.00. The same measure, in the same setting: then `CN1CCN(CCCCN2C(=O)c3cccc4cccc2c34)CC1`, with less than 5.00; and `O=S1(=O)c2cccc3cccc(c23)N1CCCCN1CCCCC1`, with less than 5.00.

Molecule `CC1CCN(CCCCN2C(=O)c3cccc4cccc2c34)CC1` had a negative-log Ki (pKi) of less than 6.00.

Consider `O=S1(=O)c2cccc3cccc(c23)N1CCCCN1CCN(c2ccccc2)CC1`, for which the negative-log Ki (pKi) is 6.00. Same read-out and setting: then `COc1ccccc1N1CCN(CCCN2C(=O)c3cccc4cccc2c34)CC1`, with 6.40. Still for that read-out and setting: then `Cn1ccnc1SCCCCN1C(=O)c2cccc3cccc1c23`, with less than 5.00; and `O=C1c2cccc3cccc(c23)N1CCCCN1CCC(c2ccccc2)CC1`, with less than 6.00. As for `O=C1c2cccc3cccc(c23)N1CCCN1CCN(c2ccccc2)CC1`, the negative-log Ki (pKi) was less than 5.00. For `O=C1c2cccc3cccc(c23)N1CCCCN1CCC(C2CCCCC2)CC1`, the pKi is less than 6.00. `O=S1(=O)c2cccc3cccc(c23)N1CCCCCN1CCC(C2CCCCC2)CC1` had a negative logarithm of the Ki (pKi) of less than 5.00. For the molecule `O=C1c2cccc3cccc(c23)N1CCCCCN1CC=C(c2ccccc2)CC1`, the negative-log Ki (pKi) was less than 6.00. Still for that read-out and setting: the figure for `CC(C)C1CCN(CCCCCN2C(=O)c3cccc4cccc2c34)CC1` is less than 6.00; for `O=C1Nc2cccc3c2C1(CCCCN1CC=C(c2ccccc2)CC1)CCC3` (stereo not drawn) it is 7.30.

`CC1CCN(CCC2CCCN2S(=O)(=O)c2cccc(O)c2)CC1` (single isomer, unassigned) showed a pKi of 7.50.

Molecule `Cc1cccc(S(=O)(=O)N(C)[C@H](C)CCN2CCC(C)CC2)c1` [SB-258719] gave a pKi of 7.10.

In a further assay the target is T2, 5-hydroxytryptamine receptor 7. Put plainly: Binding affinity towards cloned rat 5-hydroxytryptamine 7 receptor was determined using [3H]5-HT as radioligand.
The molecule `Cc1cccc(O)c1-c1cccc2c1-c1cccc3c1[C@@H](C2)N(C)CC3` had a pKi of 7.60. Same read-out and setting: then `Cc1cccc(C#N)c1-c1cccc2c1-c1cccc3c1[C@@H](C2)N(C)CC3`, with 8.40; and `COc1cccc(OC)c1-c1cccc2c1-c1cccc3c1[C@@H](C2)N(C)CC3`, with 7.90.

Values taken from ChEMBL document CHEMBL1145937, “Optimization of the pharmacophore model for 5-HT7R antagonism. Design and synthesis of new naphtholactam and naphthosultam derivatives” (J Med Chem, 2003).
